Assay results gathered from unrelated publications.
Each line is one published result; the experiments were not run side by side. In brackets after ≈: the same amount, converted by molar mass.

CC(C)C(C)CCCCCCCCCCCc1cc(O)cc(O)c1 (stereo not drawn)
IC50 (Klebsiella pneumoniae; microbial growth; ATCC29665): > 200 µM

COC(=O)c1cc(-c2cccc(NC(=O)Nc3ccccc3F)c2)on1
MIC (Klebsiella pneumoniae; microbial growth, broth dilution; BAA1705): > 64 µg/mL

CCCCCCCCCCCCCCCc1cc(O)cc(O)c1
IC50 (Streptococcus pneumoniae; microbial growth): > 200 µM

Cc1c(NN=C(C#N)C2=NC(=O)CS2)c(=O)n(-c2ccccc2)n1C
MBC (Klebsiella pneumoniae; microbial killing, broth dilution): 2 µg/mL (≈ 5.64 µM)

COC(=O)c1cc(-c2cccc(NC(=S)Nc3ccc(C#N)cc3)c2)on1
MIC (Klebsiella pneumoniae; microbial growth, broth dilution; BAA1705): > 64 µg/mL

NCCc1ccc(O)cc1
activity vs control (Cryptosporidium parvum; parasite growth, imaging; HCT-8; 1 mM, 24 h, intracellular): 94%

CCC(CCCCCCCCCCc1cc(O)cc(O)c1)C(C)C (stereo not drawn)
IC50 (Streptococcus pneumoniae; microbial growth): 30.2 µM

COC(=O)c1cc(-c2cccc(NC(=O)Nc3cc(Cl)ccc3Cl)c2)on1
MIC (Klebsiella pneumoniae; microbial growth, broth dilution; BAA1705): > 64 µg/mL

CC(C)CCCCCCCCCCCCCCCc1cc(O)cc(O)c1
IC50 (Klebsiella pneumoniae; microbial growth; ATCC29665): > 200 µM

COC(=O)c1cc(-c2cccc(NC(=S)Nc3ccc(OC)cc3)c2)on1
MIC (Klebsiella pneumoniae; microbial growth, broth dilution; BAA1705): > 64 µg/mL

N#Cc1c[nH]c2ccccc12
EC90 (Cryptosporidium parvum; parasite growth; HCT-8; 24 h, intracellular): 386 µM

Oc1cccc2cccnc12
IC50 (Klebsiella pneumoniae; microbial growth, broth dilution; ATCC700603): 49.5 µg/mL
